Compound activity deposited in PubChem by several laboratories.
Only some compounds are listed: those with a hit (about 4.7% of all), similar ones and a draw of the others.
ADAM10 inh = human ADAM10 inhibitors, primary screen, biochemical, QFRET, HTS. 370,000 tested, 0.62% active. inhibition, % at 7 µM. recombinant ADAM10, EDANS/DABCYL FRET peptide cleavage, 3 h;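 active = inhibition above a per-campaign cutoff equal to the mean of compounds falling between control-based bounds plus 3 SD, cut at about 20% in these data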
MT1-MMP act inh = blockers of MT1-MMP proenzyme processing, primary screen, HT1080 RFP-PRO-GFP cells, GFP/RFP fluorescence. Matrix metalloproteinase-14 (Homo sapiens), P50281. GFP/RFP ratio fluorescence, overnight; percent of plate control window, DMSO zero. GFP/RFP ratio change, % at 20 µM. 360,000 tested, 0.061% active;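 active = GFP/RFP ratio change of at least 30% with cell ATP level not reduced by more than half and red fluorescence within 50% of control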
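Assay system – RFP-PRO-GFP reporter HT1080 cells · Compound dosing – single dose of 20 µM compound, 1% DMSO final · Incubation – overnight compound exposure at 37 °C · Measure – GFP/RFP fluorescence ratio · Benchmarks – DMSO wells and RFP-L50D-GFP cells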
GRIN3A LBD mod = binders of NR3A ligand-binding domain, primary screen, biophysical, differential scanning fluorimetry, uHTS. NR3A LBD differential scanning fluorimetry, Tm shift; 0% = protein alone, 100% = glycine-bound protein. AID 1259313, 2017. 340,000 tested, 2.5% active. Tm shift relative to glycine control, % at 25 µM;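 active = melting temperature shift of at least 10% of the positive control shift, at one fixed dose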
SKN-1 block = suppressors of acrylamide-induced Pgst-4::GFP reporter in worms, primary screen, SKN-1 inhibitor project, whole organism, uHTS, GFP/RFP fluorescence ratio, strain VP596 | 360,000 tested, 0.49% active | inhibition, % at 21.8 µM | C. elegans VP596 Pgst-4::GFP/RFP ratio, 24 h;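 active = interference check ratio from 0.5 to 1.5 plus GFP to RFP signal ratio inhibition reaching or exceeding a fixed threshold, cut at about 30% in these data, passing the limit was not always enough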
MPTP inh = mitochondrial permeability transition pore inhibitors, primary screen, biochemical, isolated mouse mitochondria, absorbance | Ca2+ swelling absorbance, 30 min | inhibition, % at 10 µM | 360,000 tested, 1.4% active | AID 602449, 2012;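 active = inhibition of 50% or more, scaled per plate between neutral and stimulator controls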
ADAM17 inh = ADAM17 inhibitors, primary screen, biochemical, QFRET | recombinant ADAM17, EDANS/DABCYL FRET peptide cleavage | inhibition, % at 6.95 µM | 370,000 tested, 0.83% active | AID 720648, 2013;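 active = inhibition above the mean of compounds lying between control limits plus 3 SD, set per campaign, cut at about 8.5% in these data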
Target sequence (P78536 215-824 limits assumed): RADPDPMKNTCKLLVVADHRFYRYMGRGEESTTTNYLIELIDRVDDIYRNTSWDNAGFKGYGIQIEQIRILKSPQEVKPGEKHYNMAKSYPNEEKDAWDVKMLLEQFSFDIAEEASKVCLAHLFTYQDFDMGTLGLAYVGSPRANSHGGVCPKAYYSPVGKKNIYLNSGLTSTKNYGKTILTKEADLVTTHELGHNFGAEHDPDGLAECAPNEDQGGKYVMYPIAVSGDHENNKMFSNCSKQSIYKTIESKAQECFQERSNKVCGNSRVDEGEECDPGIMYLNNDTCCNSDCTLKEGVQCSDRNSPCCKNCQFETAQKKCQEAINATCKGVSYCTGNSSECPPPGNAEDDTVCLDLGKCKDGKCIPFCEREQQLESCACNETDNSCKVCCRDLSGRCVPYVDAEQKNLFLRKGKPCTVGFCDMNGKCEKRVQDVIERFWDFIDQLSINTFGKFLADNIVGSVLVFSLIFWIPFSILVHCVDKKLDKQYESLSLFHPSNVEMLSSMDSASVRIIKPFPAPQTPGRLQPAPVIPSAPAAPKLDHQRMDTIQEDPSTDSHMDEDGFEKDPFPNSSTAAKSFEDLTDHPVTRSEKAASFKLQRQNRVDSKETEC
Numbers stand for hits; i = inactive; nt = no result shown.

SMILES	ADAM10 inh	MT1-MMP act inh	GRIN3A LBD mod	SKN-1 block	MPTP inh	ADAM17 inh
Cc1nnc(SCC(=O)Nc2ccc(-c3nc4ccccc4s3)cc2)s1	i	i	30.1	i	i	i
Cn1cc(C(=O)c2ccc(Cl)cc2Cl)cc1C(=O)N/N=C(\N)COc1ccc(F)cc1	i	i	i	i	i	i
O=C1OCCN1C(=O)[C@H]1[C@H](c2ccccc2)C(c2cccc(Cl)c2)=NN1c1ccccc1	nt	i	i	i	i	nt
O=C1S/C(=C\c2ccccn2)C(=O)N1Cc1ccccc1F	i	i	13.0	i	i	i
COC(CNC(=O)c1ccc2nc(-c3cccs3)c(-c3cccs3)nc2c1)OC	i	i	16	i	i	i
O=C(NCCN1CCN(C(=O)c2ccccc2Cl)CC1)C(=O)NCc1ccccc1	i	i	i	i	i	i
CN1CCN(C2=Cc3ccccc3Sc3cc(F)c(Cl)cc32)CC1	i	i	i	i	i	i
COc1ccc(C(=O)Nc2ccc(NC(=O)c3cnccn3)cn2)cc1	i	i	14	i	i	i
Cc1nc2cc(NC(=O)c3ccc([N+](=O)[O-])s3)ccc2s1	i	i	24	i	i	i
COCCN(C(=O)COC(=O)c1c(-c2ccccc2)noc1C)c1c(N)n(Cc2ccccc2)c(=O)[nH]c1=O	i	i	i	i	i	i
COc1cccc(C(=O)Nc2ccccc2)c1	i	i	25.9	i	i	i
COC(=O)c1ccc(C2/C(=C(/O)c3ccc(OC)cc3)C(=O)C(=O)N2CC2CCCO2)cc1 (stereo not drawn)	i	i	i	i	i	i
COC(=O)[C@]12CCCCC=C1N(Cc1ccc(OC)cc1)C(=O)[C@@H]2CC(=O)N1CCSCC1	i	nt	nt	nt	nt	i
CC(=O)Nc1ccc(S(=O)(=O)Nc2nc3ccccc3nc2-n2ccc(=NC(=O)c3ccc(F)cc3)cc2)cc1	i	i	36.0	i	i	i
Cc1cc(N/N=C/c2ccc(O)cc2O)nc(-n2nc(C)cc2C)n1	i	i	27	i	i	i
CNC(=O)N(O)C1N(/N=C/c2ccc(N(C)C)cc2)C(=S)SC1(C)C (stereo not drawn)	i	i	i	i	i	i
Cc1ccc(O)c(-c2cc(-c3ccccc3F)[nH]n2)c1	i	i	i	i	i	i
COc1ccccc1CNC(=O)c1cc(-c2ccccc2)nn1CC1CC(c2cccc([N+](=O)[O-])c2)=NO1 (stereo not drawn)	20	i	i	i	i	i
O=C(NNC(=O)c1cccc2ccccc12)c1cccc(Cl)c1	i	i	12	i	i	i
COc1cc(Br)cc(/C=N/N(CCO)C2=NS(=O)(=O)c3ccccc32)c1OC	i	i	i	i	i	i
O=C(Nc1cccc(Cl)c1)c1ccc2ncsc2c1	i	i	33.8	i	i	i
O=C(Nc1ccc(F)c(F)c1)C1CCCN(S(=O)(=O)c2cnc[nH]2)C1 (stereo not drawn)	nt	i	i	i	i	nt
CS(=O)(=O)Nc1ccc(C(=O)Nc2ccc3ccccc3c2)cc1	i	i	30.8	i	i	i
COc1cc2c(cc1NC(=O)C(C)N1CCN(S(=O)(=O)c3ccc(C)c(C)c3)CC1)oc1ccccc12 (stereo not drawn)	i	i	i	i	i	i
CN(C(=O)c1ccco1)c1nc(-c2ccccc2)cs1	i	i	i	40	i	i
SMILES	ADAM10 inh	MT1-MMP act inh	GRIN3A LBD mod	SKN-1 block	MPTP inh	ADAM17 inh
Cc1cccc(-c2nn(-c3ccccc3)cc2C(=O)Nc2cccc(S(=O)(=O)NC3=NCCC3)c2)c1	i	i	i	i	i	i
Cc1ccccc1NCC(=O)N/N=C/c1c[nH]c2ccccc12	i	i	23.9	i	i	i
CC(=NNc1ccc2ccccc2n1)c1ccccc1O	i	i	24	i	i	i
COc1ccc(OCC(=O)Nc2ccc(N3CCN(C(=O)c4ccccc4C)CC3)cc2)cc1	i	i	18	i	i	i
CC(C)c1ccc(NC(=O)c2ccc(NS(C)(=O)=O)cc2)cc1	i	i	19.8	i	i	i
CC(NC(=O)COc1cccnc1[N+](=O)[O-])c1ccc(F)cc1 (stereo not drawn)	i	i	i	i	i	i
O=C(CN1CCN(Cc2ccc(F)cc2)CC1)NCCc1ccccc1	i	i	i	i	i	i
O=[N+]([O-])c1cccc(-c2ccc(/C=N/NC(=S)Nc3ccccc3)o2)c1	i	i	14.8	i	i	i
NS(=O)(=O)c1ccc(NC(=O)c2cc(-c3ccccc3O)n[nH]2)cc1	i	i	34.2	i	i	i
O=C(CCC(=O)c1ccc(F)cc1)Nc1cccc(S(=O)(=O)Nc2cccc(Cl)c2)c1	i	i	28	i	i	i
N/C(=N\OC(=O)C(c1ccccc1)c1ccccc1)c1ccncc1	i	i	i	i	i	i
O=C(c1cc2c(s1)-c1ccccc1OC2)N1CCCC1	i	i	i	i	i	i
Cc1nn(Cc2ccccc2)c(C)c1NC(=O)CCCn1nc([N+](=O)[O-])cc1C	i	i	i	i	i	i
C=CCn1c(=N)c(S(=O)(=O)c2ccc(C)c(C)c2)cc2c(=O)n3ccccc3nc21	i	i	i	i	i	i
COC(=O)[C@H](C(C)C)N(CCCc1cn(Cc2ccc(C)cc2)nn1)S(=O)(=O)c1ccccc1Br	i	nt	nt	nt	nt	i
COc1ccc(CNC(=O)CN2C(=O)C3C4C=CC(C4)C3C2=O)cc1 (stereo not drawn)	i	i	i	i	i	i
CCOC(=O)CNC(=O)N1CCCC(CNS(=O)(=O)c2cccs2)C1 (stereo not drawn)	i	i	i	i	i	i
CCOC(=O)C1CCCN(S(=O)(=O)c2cc(OCC(=O)NC3CCCCC3)c(C)cc2Cl)C1 (stereo not drawn)	i	i	i	i	i	i
COc1ccc(C(=O)NN/C(=N/S(=O)(=O)c2ccc(C)cc2)c2ccccc2)cc1	i	i	i	37	i	i
COc1ccc(-c2cc(C(=O)NC3CC3)c3ccccc3n2)cc1	i	i	i	i	i	i
Cc1cccc(NC2=Nc3ccccc3N3C2=Nc2c(c(C)nn2-c2ccccc2)C3c2ccc(O)c(O)c2)c1 (stereo not drawn)	i	i	21.8	i	i	i
CC1(C)N=C(/C=N/O)C=[N+]1[O-]	i	i	i	i	i	i
COc1ccccc1NS(=O)(=O)c1cc(N)ccc1N1CCCCC1	i	i	32.8	i	i	i
COc1cc(/C=C2\C(=N)N3N=C(S(C)(=O)=O)SC3=NC2=O)cc(OC)c1OCCOc1ccccc1C	i	i	33	i	i	i
C#CCCN([C@@H](CC(C)C)C(=O)OC)S(=O)(=O)c1ccc(F)cc1Br	i	nt	nt	nt	nt	i
Clc1ccc(N2CCN(/N=C/c3cccnc3)CC2)cc1	i	i	i	66	i	i
